Results on 167 variants are retold here after the RNAGym collection of RNA variant scans (doi:10.1002/anie.201605470).

The labels stand for the following.
B1: Osa-1-4 twister ribozyme (parent)
chain: CCGCCUAACACUGCCAAUGCCGGUCCCAAGCCCGGAUAAAAGUGGAGGGGGCGG

The data set covers variants of B1. The data set is described as follows: self-cleavage, relative activity (ratio to wild type); higher = more cleavage; co-transcriptional. In short, it runs like this: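 Values are relative activity: the fraction cleaved, normalised to wild type. A doped DNA template for a 54-nucleotide twister ribozyme from Oryza sativa had 97 % wild-type base and 1 % of each other base at the 48 positions downstream of the cleavage site. The RNA was transcribed in vitro for 2 h at 37 °C so that it could cleave itself co-transcriptionally, then sequenced deeply, with cleavage status scored from the presence or absence of upstream sequence in reads.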
For the variant C14G U37C, the self-cleavage worked out at 0.19. Turning to C14G U37A, the self-cleavage amounted to 0.27.

As for C14U G47U, the self-cleavage turned out to be 0.06.

With C14U G47C, the self-cleavage came to 0.06.

Turning to C14U G47A, the self-cleavage came to 0.07.

Take C14U G42A: the self-cleavage was 0.09. Regarding C14U G42C, the self-cleavage is 0.06.

Take C14U G42U: the self-cleavage is 0.03. Under C14U G48U stands 0.05. In the case of C14U G48C it was 0.05; in that of C14U G48A, 0.05. Turning to C15A G53U, the self-cleavage turned out to be 0.1. In the case of C15A G53A it was 0.14; in that of C15A G53C, 0.06; in that of C15A G22A, 0.2. In the case of C15A G22U it was 0.09; in that of C15A G22C, 0.03. Under C14U G51U stands 0.05; under C14U G51C, 0.04; under C14U G51A, 0.12. As for C15G G45C, the self-cleavage was 0.04. In the case of C15G G45A it was 0.07; in that of C15G G45U, 0.04; in that of C15U C25A, 0.03. With C15A G19A, the self-cleavage worked out at 0.92. On to C15A G19U, for which the self-cleavage is 0.82. Under C15A G19C stands 0.38; under C14U U43C, 0.09. Under C14U U43G stands 0.09; under C14U U43A, 0.12. In the case of C15A C52G it was 0.32; in that of C15A C52U, 0.57. Regarding C15A C52A, the self-cleavage was 0.23. In the case of C14U C26U it was 0.11. In the case of C14U C26G it was 0.07; in that of C14U C26A, 0.03. In the case of C14U G54C it was 0.12; in that of C14U G54U, 0.47.

On to C14U G54A, for which the self-cleavage is 0.17. In the case of C15A C26U, the self-cleavage came to 0.12.

On to C15A C26G, for which the self-cleavage stood at 0.06. Under C15A C26A stands 0.05; under C14U G19U, 0.05; under C14U G19A, 0.09. Under C14U G19C stands 0.03; under C15G G35U, 0.3.

Take C15G G35C: the self-cleavage came out at 0.14.

With C15G G35A, the self-cleavage came to 0.38. In the case of C14U C27G it was 0.06; in that of C14U C27A, 0.05; in that of C14U C27U, 0.06. In the case of C15G C25U it was 0.12; in that of C15G C25A, 0.05; in that of C15G C25G, 0.07. In the case of C15G C33A it was 0.05; in that of C15G C33G, 0.06; in that of C15G C33U, 0.11. With C14U C52A, the self-cleavage came to 0.21. Under C14U C52G stands 0.28. Consider C14U C52U, for which the self-cleavage worked out at 0.52. Under C14G U18A stands 0.16; under C14G U18G, 0.27; under C14G U18C, 0.15.

Take C14G U12C: the self-cleavage stood at 0.09.

Turning to C14G U12A, the self-cleavage was 0.09. In the case of C14G U12G it was 0.06; in that of C15A G23U, 0.05. In the case of C15A G23A it was 0.08. C15A G23C: the self-cleavage was found to be 0.03. Under C15A U43A stands 0.14; under C15A U43C, 0.1. C15A U43G: the self-cleavage amounted to 0.11.

For the variant C15U C9G, the self-cleavage amounted to 0.14.

Take C15U C9A: the self-cleavage worked out at 0.05. For C15U C9U, the self-cleavage came out at 0.07. In the case of C14U C21U it was 0.39; in that of C14U C21A, 0.12. In the case of C14U C21G it was 0.06; in that of C15A G35C, 0.09; in that of C15A G35A, 0.48. As for C15A G35U, the self-cleavage came to 0.35. In the case of C14U G13C it was 0.02.

Turning to C14U G13U, the self-cleavage came to 0.02. Under C14U G13A stands 0.03; under C15A G13A, 0.04; under C15A G13C, 0.04. In the case of C15A G13U it was 0.02. On to C15A G44C, for which the self-cleavage is 0.33.

For C15A G44A, the self-cleavage was found to be 0.11.

In the case of C15A G44U, the self-cleavage is 0.19. In the case of C15A U12G it was 0.15; in that of C15A U12C, 0.07; in that of C15A U12A, 0.11. Turning to C14U G22U, the self-cleavage was 0.11.

Turning to C14U G22A, the self-cleavage is 0.21.

As to C14U G22C, the self-cleavage came out at 0.04. Under C15G G30U stands 0.06; under C15G G30C, 0.03; under C15G G30A, 0.03. In the case of C14G G49C it was 0.03; in that of C14G G49U, 0.03. In the case of C15U C20U it was 0.54.

In the case of C15U C20A, the self-cleavage was determined as 0.45. Under C15U C20G stands 0.05; under C15G U43A, 0.17.

For C15G U43C, the self-cleavage was 0.11. In the case of C15G U43G it was 0.1; in that of C15A U37G, 0.78. Under C15A U37C stands 0.59.

Consider C15A U37A, for which the self-cleavage was determined as 0.51. Under C14G U24A stands 0.04. As for C14G U24C, the self-cleavage came out at 0.04. Under C14G U24G stands 0.02; under C15G G34A, 0.27; under C15G G34U, 0.13. In the case of C15G G34C it was 0.18. Under C14U C9G stands 0.2. In the case of C14U C9U, the self-cleavage stood at 0.41. Under C14U C9A stands 0.12; under C15A C33U, 0.09; under C15A C33A, 0.07.

Consider C15A C33G, for which the self-cleavage is 0.03. For C15G G23A, the self-cleavage was 0.14.

Regarding C15G G23C, the self-cleavage was 0.07. With C15G G23U, the self-cleavage was 0.04. Under C15G G48C stands 0.05; under C15G G48U, 0.04. In the case of C15G G48A it was 0.05. Under C15A G42C stands 0.08; under C15A G42U, 0.05; under C15A G42A, 0.12. C15G G54A: the self-cleavage stood at 0.19.

On to C15G G54C, for which the self-cleavage stood at 0.16. Under C15G G54U stands 0.35. Under C15G G49C stands 0.05; under C15G G49U, 0.06. In the case of C15G G49A it was 0.07. On to C14G G53C, for which the self-cleavage is 0.04. C14G G53A: the self-cleavage was found to be 0.09. Turning to C14G G53U, the self-cleavage stood at 0.06. In the case of C15G C9G it was 0.66; in that of C15G C9U, 0.11. As for C15G C9A, the self-cleavage is 0.06. Under C14U G44A stands 0.59; under C14U G44U, 0.14; under C14U G44C, 0.33.

For the variant C15G U12G, the self-cleavage amounted to 0.15. As to C15G U12A, the self-cleavage was found to be 0.13.

Regarding C15G U12C, the self-cleavage was 0.1. In the case of C14U U24A it was 0.04.

C14U U24G: the self-cleavage stood at 0.02. Regarding C14U U24C, the self-cleavage amounted to 0.05. Under C15G U37C stands 0.47; under C15G U37A, 0.45. Regarding C15G U37G, the self-cleavage stood at 0.72. In the case of C14G G51A it was 0.08; in that of C14G G51U, 0.04. For C14G G51C, the self-cleavage stood at 0.04.

In the case of C15G G13C, the self-cleavage is 0.02. Under C15G G13A stands 0.05. Under C15G G13U stands 0.02. As to C15G U18A, the self-cleavage came out at 0.48. Consider C15G U18G, for which the self-cleavage worked out at 0.37. As for C15G U18C, the self-cleavage is 0.54. Under C15A G54U stands 0.43; under C15A G54A, 0.19.

In the case of C15A G54C, the self-cleavage is 0.11.
